Tests used:
mouse [1] = assay: concentration in blood after dosing; conditions: dosed: benzo[a]pyrene, 15 mg/kg, oral, C57BL/6J
In short: (§1)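 Sampling and analytical methods are those of each source and frequently went unreported. The concentration-versus-time and amount-versus-time points were compiled from published in vivo toxicokinetic studies and two structured collections. Most were digitised from plot screenshots with WebPlotDigitizer, with others copied from tables, in the reported units.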

Mouse [2] = assay: concentration in plasma after dosing; conditions: 10 min; dosed: 2-Hydroxy-4-methoxybenzophenone; 50 mg/kg; iv; Male; B6C3F1
Mouse [3] = assay: concentration in plasma after dosing; conditions: 0.25 h; dosed: 2-Hydroxy-4-methoxybenzophenone; 500 mg/kg; oral; Male; B6C3F1
monkey = assay: concentration in blood after dosing; conditions: dosed: methanol, inhalation, duration: 6 hr, male, Macaca mulatta
In short: as §1

Rat [4] = assay: concentration in liver after dosing; conditions: 6 h; dosed: Fluorotelomer alcohol 8+2; 80 mg/kg; oral; Female; Harlan Sprague Dawley
Rat [5] = assay: concentration in brain after dosing; conditions: 3 h; dosed: Perfluorooctanoic acid; 12 mg/kg; oral; Male; Harlan Sprague Dawley
Rat [6] = assay: concentration in kidney after dosing; conditions: 192 h; dosed: Perfluorooctanoic acid; 12 mg/kg; oral; Male; Harlan Sprague Dawley
human [7] = assay: concentration in blood after dosing
In short: as §1

human [8] = assay: amount in urine after dosing (umol)
In short: as §1

c1ccc2c(c1)cc1ccc3cccc4ccc2c1c34 [benzo[a]pyrene]
mouse [1]
Conditions | concentration in blood [ng/mL]
0.4576 h | 68.9
0.4733 h | 61
0.9942 h | 148
1.01 h | 190
1.436 h | 196
1.452 h | 276
1.957 h | 239
1.989 h | 253
3.014 h | 282
3.046 h | 85
4.04 h | 258
4.072 h | 15.5
4.94 h | 8.52
5.934 h | 6.45
6.013 h | 252
9.028 h | 65.1
11.99 h | 18.4
14.99 h | 6.86

COc1ccc(C(=O)c2ccccc2)c(O)c1 [2-Hydroxy-4-methoxybenzophenone]
Conditions | concentration in plasma [ng/mL]
Mouse [2] | 11900
Mouse [3] | 468

CO [methanol]
monkey
Conditions | concentration in blood [ng/mL]
0.5142 h, 2000 ppm | 54500
0.5644 h, 1200 ppm | 35700
1.044 h, 1200 ppm | 31200
1.066 h, 2000 ppm | 52700
1.558 h, 1200 ppm | 31400
1.603 h, 2000 ppm | 47700
2.036 h, 1200 ppm | 27700
2.065 h, 2000 ppm | 39000
3.014 h, 1200 ppm | 21100
3.019 h, 2000 ppm | 40300
4.525 h, 1200 ppm | 14300
4.556 h, 2000 ppm | 24100
6.067 h, 2000 ppm | 16300
6.073 h, 1200 ppm | 10300
8.074 h, 2000 ppm | 9200
8.076 h, 1200 ppm | 7660
10 h, 1200 ppm | 7870
10.06 h, 2000 ppm | 7580
97 s, 1200 ppm | 38600
101 s, 2000 ppm | 65800

O=C(O)C(F)(F)C(F)(F)C(F)(F)C(F)(F)C(F)(F)C(F)(F)C(F)(F)F [Perfluorooctanoic acid]
Conditions | concentration in brain [ng/g] | concentration in kidney [ng/g] | concentration in liver [ng/g]
Rat [4] | – | – | 1600
Rat [5] | 1330 | – | –
Rat [6] | – | 14100 | –

CC(C)(C)O [tert-butyl alcohol]
inhalation, duration: 4 hr
Conditions | amount in urine | concentration in blood [nM]
human [7], 1.944 h, dosed: methyl tert-butyl ether, 4.5 ppm | – | 1930
human [7], 1.995 h, dosed: methyl tert-butyl ether, 38.7 ppm | – | 22200
human [7], 2.028 h, dosed: ethyl tert-butyl ether, 40.6 ppm | – | 12800
human [7], 2.045 h, dosed: ethyl tert-butyl ether, 4.5 ppm | – | 1690
human [7], 3.934 h, dosed: methyl tert-butyl ether, 4.5 ppm | – | 1730
human [7], 3.985 h, dosed: methyl tert-butyl ether, 38.7 ppm | – | 17800
human [7], 4.023 h, dosed: ethyl tert-butyl ether, 4.5 ppm | – | 1620
human [7], 4.023 h, dosed: ethyl tert-butyl ether, 40.6 ppm | – | 11000
human [7], 5.95 h, dosed: methyl tert-butyl ether, 4.5 ppm | – | 1580
human [7], 6.001 h, dosed: methyl tert-butyl ether, 38.7 ppm | – | 12500
human [7], 6.034 h, dosed: ethyl tert-butyl ether, 4.5 ppm | – | 1170
human [7], 6.034 h, dosed: ethyl tert-butyl ether, 40.6 ppm | – | 9280
human [7], 7.952 h, dosed: methyl tert-butyl ether, 4.5 ppm | – | 917
human [7], 7.96 h, dosed: ethyl tert-butyl ether, 4.5 ppm | – | 1100
human [7], 7.977 h, dosed: ethyl tert-butyl ether, 40.6 ppm | – | 8400
human [7], 8.017 h, dosed: methyl tert-butyl ether, 38.7 ppm | – | 10000
human [7], 9.972 h, dosed: ethyl tert-butyl ether, 4.5 ppm | – | 771
human [7], 9.972 h, dosed: ethyl tert-butyl ether, 40.6 ppm | – | 6190
human [7], 10.03 h, dosed: methyl tert-butyl ether, 38.7 ppm | – | 8310
human [7], 11.93 h, dosed: ethyl tert-butyl ether, 4.5 ppm | – | 905
human [7], 11.98 h, dosed: ethyl tert-butyl ether, 40.6 ppm | – | 5880
human [7], 12.05 h, dosed: methyl tert-butyl ether, 38.7 ppm | – | 5730
human [7], 18 s, dosed: methyl tert-butyl ether, 4.5 ppm | – | 2660
human [7], 20 s, dosed: methyl tert-butyl ether, 38.7 ppm | – | 21800
human [7], 23.91 h, dosed: ethyl tert-butyl ether, 40.6 ppm | – | 2670
human [7], 23.99 h, dosed: methyl tert-butyl ether, 38.7 ppm | – | 1140
human [7], 61 s, dosed: ethyl tert-butyl ether, 4.5 ppm | – | 1870
human [7], 61 s, dosed: ethyl tert-butyl ether, 40.6 ppm | – | 14300
human [8], 0 h, dosed: ethyl tert-butyl ether, 40.6 ppm | 2.39 | –
human [8], 0 h, dosed: methyl tert-butyl ether, 4.5 ppm | 0.221 | –
human [8], 0.1079 h, dosed: methyl tert-butyl ether, 38.7 ppm | 6.16 | –
human [8], 2 s, dosed: ethyl tert-butyl ether, 4.5 ppm | 0.655 | –
human [8], 5.895 h, dosed: ethyl tert-butyl ether, 40.6 ppm | 5.98 | –
human [8], 5.968 h, dosed: ethyl tert-butyl ether, 4.5 ppm | 1.15 | –
human [8], 6.052 h, dosed: methyl tert-butyl ether, 4.5 ppm | 0.993 | –
human [8], 6.07 h, dosed: methyl tert-butyl ether, 38.7 ppm | 7.53 | –
human [8], 11.89 h, dosed: ethyl tert-butyl ether, 40.6 ppm | 5.18 | –
human [8], 11.9 h, dosed: methyl tert-butyl ether, 4.5 ppm | 0.993 | –
human [8], 11.92 h, dosed: methyl tert-butyl ether, 38.7 ppm | 6.16 | –
human [8], 12.14 h, dosed: ethyl tert-butyl ether, 4.5 ppm | 0.764 | –
human [8], 17.89 h, dosed: ethyl tert-butyl ether, 40.6 ppm | 3.59 | –
human [8], 18.05 h, dosed: ethyl tert-butyl ether, 4.5 ppm | 0.545 | –
human [8], 18.05 h, dosed: methyl tert-butyl ether, 4.5 ppm | 0.221 | –
human [8], 18.09 h, dosed: methyl tert-butyl ether, 38.7 ppm | 4.11 | –
human [8], 23.89 h, dosed: ethyl tert-butyl ether, 40.6 ppm | 1.59 | –
human [8], 23.9 h, dosed: methyl tert-butyl ether, 4.5 ppm | 0.221 | –
human [8], 23.95 h, dosed: methyl tert-butyl ether, 38.7 ppm | 2.74 | –
human [8], 24.02 h, dosed: ethyl tert-butyl ether, 4.5 ppm | 0.545 | –
human [8], 29.89 h, dosed: ethyl tert-butyl ether, 40.6 ppm | 1.39 | –
human [8], 30.05 h, dosed: methyl tert-butyl ether, 4.5 ppm | 0.221 | –
human [8], 30.12 h, dosed: methyl tert-butyl ether, 38.7 ppm | 4.11 | –
human [8], 30.19 h, dosed: ethyl tert-butyl ether, 4.5 ppm | 0.273 | –
human [8], 35.9 h, dosed: methyl tert-butyl ether, 4.5 ppm | 0.11 | –
human [8], 35.97 h, dosed: methyl tert-butyl ether, 38.7 ppm | 2.74 | –
human [8], 36.11 h, dosed: ethyl tert-butyl ether, 40.6 ppm | 0.598 | –
human [8], 42.11 h, dosed: ethyl tert-butyl ether, 40.6 ppm | 0.598 | –
human [8], 42.14 h, dosed: methyl tert-butyl ether, 38.7 ppm | 0.685 | –
human [8], 48.11 h, dosed: ethyl tert-butyl ether, 40.6 ppm | 0.797 | –
human [8], 48.29 h, dosed: ethyl tert-butyl ether, 4.5 ppm | 0.0545 | –
human [8], 54.17 h, dosed: methyl tert-butyl ether, 38.7 ppm | 0.685 | –
human [8], 71.95 h, dosed: methyl tert-butyl ether, 38.7 ppm | 0.685 | –
human [8], 72.05 h, dosed: ethyl tert-butyl ether, 40.6 ppm | 0.199 | –

dosed: methyl tert-butyl ether, oral
Conditions | amount in urine, human [8] | concentration in blood, human [7] [nM]
0 h, 5 mg | 0.0137 | –
0.9669 h, 5 mg | – | 463
1.015 h, 15 mg | – | 1880
1.979 h, 15 mg | – | 1700
1.982 h, 5 mg | – | 430
2.968 h, 15 mg | – | 1580
2.972 h, 5 mg | – | 391
3.958 h, 15 mg | – | 1510
3.961 h, 5 mg | – | 370
5.859 h, 15 mg | 0.646 | –
5.915 h, 5 mg | – | 318
5.962 h, 15 mg | – | 1230
6.163 h, 5 mg | 0.274 | –
7.92 h, 5 mg | – | 290
7.966 h, 15 mg | – | 983
9.925 h, 5 mg | – | 236
9.97 h, 15 mg | – | 937
11.95 h, 15 mg | – | 806
12.01 h, 5 mg | 0.233 | 199
12.04 h, 15 mg | 0.568 | –
17.9 h, 15 mg | 0.329 | –
18.18 h, 5 mg | 0.123 | –
23.95 h, 15 mg | – | 268
23.99 h, 5 mg | – | 53.5
24.08 h, 15 mg | 0.292 | –
24.24 h, 5 mg | 0.0548 | –
29.94 h, 15 mg | 0.214 | –
30.19 h, 5 mg | 0.0685 | –
36.12 h, 15 mg | 0.136 | –
36.25 h, 5 mg | 0.0548 | –
41.98 h, 15 mg | 0.138 | –
42.1 h, 5 mg | 0.0137 | –
48.05 h, 15 mg | 0.101 | –
54.02 h, 15 mg | 0.143 | –

— EPA's CvTdb concentration-time database
